Non-standard residues stand in square brackets, D forms with d. Residues, ends and D or L forms follow the SMILES beside them. *: point of attachment. Asu = N[C@@H](CCCCCC(=O)O)C(=O)O; Aib = CC(C)(N)C(=O)O; NHOH = ON*
Key:
[1] = system: Jurkat; assay: Cytotoxicity against human Jurkat cells after 48 hrs by One aqueous proliferation assay; type: functional, cell-based
Summary of the method: (§1)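 Cells seeded at 5000 per well, with compound or DMSO vehicle added 24 h after seeding. Incubated 48 h at 37 C, three replicates per concentration. Growth was read by MTS absorbance at 490 nm. GI50 is the concentration reducing cell number by 50% versus control.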

[2] = system: MCF7; assay: Cytotoxicity against human MCF7 cells after 48 hrs by One aqueous proliferation assay; type: functional, cell-based; details: MCF7, 48 h; summary of the method: as §1
[3] = system: MCF-10A; assay: Cytotoxicity against human MCF10A cells after 48 hrs by One aqueous proliferation assay; type: functional, cell-based; summary of the method: as §1
[4] = biological target: Histone deacetylase 1 (Homo sapiens, UniProt Q13547); assay: Inhibition of FLAG-tagged HDAC1 expressed in human 293T cells; type: cell-based
Summary of the method: (§2)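 FLAG-HDAC1 or FLAG-HDAC6 was immunoprecipitated with M2 agarose from lysates of overexpressing 293T cells, washed in enzyme buffer and diluted 1:10. Bead suspension, inhibitor and unselective fluorogenic substrate ZMAL were incubated at 37 C for 180 min. The reaction was stopped with TSA/borate pH 9.5/NDA and read at ex 330/em 390 nm. IC50 came from a dilution series against 0% and 100% (TSA) inhibition standards. Selectivity is the ratio of HDAC1 to HDAC6 IC50.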

[5] = system: PC-3; assay: Cytotoxicity against human PC3 cells after 48 hrs by One aqueous proliferation assay; type: functional, cell-based; details: PC-3, 48 h; summary of the method: as §1
[6] = biological target: T1, Protein deacetylase HDAC6 (Homo sapiens, UniProt Q9UBN7); assay: Inhibition of FLAG-tagged HDAC6 expressed in human 293T cells; type: cell-based
T1 sequence (Q9UBN7 whole entry): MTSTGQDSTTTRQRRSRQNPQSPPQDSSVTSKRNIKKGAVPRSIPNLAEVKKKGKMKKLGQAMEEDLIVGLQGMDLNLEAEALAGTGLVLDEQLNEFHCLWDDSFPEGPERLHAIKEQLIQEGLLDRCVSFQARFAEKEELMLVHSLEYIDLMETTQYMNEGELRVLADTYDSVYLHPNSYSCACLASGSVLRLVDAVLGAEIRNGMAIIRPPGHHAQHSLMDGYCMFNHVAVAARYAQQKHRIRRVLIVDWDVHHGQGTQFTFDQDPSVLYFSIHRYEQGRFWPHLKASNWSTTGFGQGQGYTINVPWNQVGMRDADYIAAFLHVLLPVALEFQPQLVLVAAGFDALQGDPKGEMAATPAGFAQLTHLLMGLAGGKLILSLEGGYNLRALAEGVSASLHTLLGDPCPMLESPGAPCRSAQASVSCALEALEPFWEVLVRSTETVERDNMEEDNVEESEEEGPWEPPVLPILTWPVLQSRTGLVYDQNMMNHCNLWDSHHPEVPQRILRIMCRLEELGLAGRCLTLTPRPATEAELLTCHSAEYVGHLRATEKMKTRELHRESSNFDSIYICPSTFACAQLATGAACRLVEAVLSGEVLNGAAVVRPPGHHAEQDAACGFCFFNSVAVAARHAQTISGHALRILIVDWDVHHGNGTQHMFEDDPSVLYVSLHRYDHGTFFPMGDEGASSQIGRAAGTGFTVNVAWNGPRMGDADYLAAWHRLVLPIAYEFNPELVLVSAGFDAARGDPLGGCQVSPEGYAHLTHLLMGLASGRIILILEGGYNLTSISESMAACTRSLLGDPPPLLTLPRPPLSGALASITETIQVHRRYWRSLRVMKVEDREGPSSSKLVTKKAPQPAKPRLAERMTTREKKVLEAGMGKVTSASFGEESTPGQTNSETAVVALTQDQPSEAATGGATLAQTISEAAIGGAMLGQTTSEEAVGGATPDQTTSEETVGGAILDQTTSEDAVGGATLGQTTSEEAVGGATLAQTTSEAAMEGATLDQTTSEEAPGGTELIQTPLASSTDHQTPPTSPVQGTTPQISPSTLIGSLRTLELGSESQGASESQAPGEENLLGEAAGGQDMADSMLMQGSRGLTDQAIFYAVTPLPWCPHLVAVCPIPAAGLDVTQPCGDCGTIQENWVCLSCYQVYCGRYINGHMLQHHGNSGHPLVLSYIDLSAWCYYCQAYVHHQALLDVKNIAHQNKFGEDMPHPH

[7] = Inhibition of HDAC6 in rat liver extract
[8] = biological target: Histone deacetylase 1 (Rattus norvegicus, UniProt Q4QQW4); assay: Inhibition of HDAC1 in rat liver extract
[9] = system: HeLa; assay: Cytotoxicity against human HeLa cells after 48 hrs by One aqueous proliferation assay; type: functional, cell-based; summary of the method: as §1
[10] = organism: Homo sapiens; assay: Selectivity for human FLAG-tagged HDAC6 over human FLAG-tagged HDAC1; summary of the method: as §2
[11] = organism: Rattus norvegicus; assay: Selectivity for rat liver HDAC6 over rat liver HDAC1
[12] = system: SQ20B; assay: Cytotoxicity against human SQ20B cells after 48 hrs by One aqueous proliferation assay; type: functional, cell-based; summary of the method: as §1

Sequence of Histone deacetylase 1 (Rattus norvegicus, UniProt Q4QQW4) (Q4QQW4 whole entry): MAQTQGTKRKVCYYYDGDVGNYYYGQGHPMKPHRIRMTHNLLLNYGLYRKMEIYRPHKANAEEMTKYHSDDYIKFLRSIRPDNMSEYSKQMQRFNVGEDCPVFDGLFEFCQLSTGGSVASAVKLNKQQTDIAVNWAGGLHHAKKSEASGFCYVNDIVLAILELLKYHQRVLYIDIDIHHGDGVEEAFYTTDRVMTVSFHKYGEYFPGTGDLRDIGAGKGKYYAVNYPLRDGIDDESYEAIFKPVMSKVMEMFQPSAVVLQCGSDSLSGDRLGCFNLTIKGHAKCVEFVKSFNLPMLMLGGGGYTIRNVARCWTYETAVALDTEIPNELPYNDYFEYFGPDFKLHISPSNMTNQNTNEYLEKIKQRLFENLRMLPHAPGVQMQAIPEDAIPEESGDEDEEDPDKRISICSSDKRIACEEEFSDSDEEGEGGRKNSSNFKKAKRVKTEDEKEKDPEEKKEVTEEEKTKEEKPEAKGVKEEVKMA
Sequence of Histone deacetylase 1 (Homo sapiens, UniProt Q13547) (Q13547 whole entry): as the sequence (Q4QQW4 whole entry) above, with K8R, E399D, D424E, M481L counted along it

Structure (SMILES) | IC50 [1] [µM] | IC50 [2] [µM] | IC50 [3] [µM] | IC50 [4] [µM] | IC50 [5] [µM] | IC50 [6] [µM] | IC50 [7] [µM] | IC50 [8] [µM] | IC50 [9] [µM] | Ratio IC50 [10] | Ratio IC50 [11] | IC50 [12] [µM]
COC(=O)[C@H](Cc1ccc(-c2ccsc2)cc1)NC(=O)CCCCCCCC(=O)NO | 2.8 | 17 | 32 | 19.2 | 10 | 1.77 | 0.81 | 3.01 | 10 | 10.8 | 3.72 | 37
COC(=O)[C@H](Cc1ccc(-c2ccc3ccccc3c2)cc1)NC(=O)CCCCCCC(=O)NO |  | 1.9 |  | 2.98 |  | 1.17 | 0.91 | 0.63 |  | 2.55 | 0.69 | 
COC(=O)[C@H](Cc1ccc(-c2cccs2)cc1)NC(=O)CCCCCCCC(=O)NO |  | 4 |  | 16.8 |  | 4.09 | 0.84 | 2.55 |  | 4.1 | 3.04 | 
COC(=O)[C@H](Cc1ccc(Br)cc1)NC(=O)CCCCCCC(=O)NO | 3 | 22 | > 50 | 22.9 | > 50 |  | 4.98 | 3.19 | 15 | 13.5 | 0.64 | 25
COC(=O)[C@H](Cc1ccc(-c2ccc(-c3ccccc3)cc2)cc1)NC(=O)CCCCCCCC(=O)NO |  | 3.8 |  | 38.3 |  | 14.7 | 6.76 | 8.76 |  | 2.6 | 1.3 | 
COC(=O)[C@H](Cc1ccc(-c2ccoc2)cc1)NC(=O)CCCCCCC(=O)NO |  | 1.5 |  | 6.35 |  | 1.13 | 2.25 | 3.18 |  | 5.62 | 1.41 | 
COC(=O)[C@H](Cc1ccc(-c2ccoc2)cc1)NC(=O)CCCCCCCC(=O)NO | 4 | 32 | 44 | 10.3 | 10 | 1.05 | 0.68 | 3.03 | 21 | 9.81 | 4.46 | 35
COC(=O)[C@H](Cc1ccc(-c2ccco2)cc1)NC(=O)CCCCCCCC(=O)NO |  | 18 |  | 9.76 |  | 2.33 | 0.47 | 2.44 |  | 4.19 | 5.19 | 
CC1(C)NC(=O)[C@H](CCCCCC(=O)NO)NC(=O)[C@H]2CCCN2C(=O)[C@H](Cc2ccccc2)NC1=O (cyclo([Aib]F[dP][Asu](NHOH))) |  |  |  | 0.0004 |  | 0.04 | 0.23 | 0.021 |  | 0.01 | 0.09 | 
CN(C)c1ccc(C(=O)NCCCCCCC(=O)NO)cc1 |  |  |  | 2.96 |  | 0.75 | 0.08 | 0.24 |  | 3.95 | 3 | 
COC(=O)[C@H](Cc1ccc(-c2ccccc2)cc1)NC(=O)CCCCCCCC(=O)NO | 2.7 | 21 | 42 | 9.54 | 9.9 | 2.33 | 6.1 | 1.68 | 7 | 4.09 | 0.28 | 33
COC(=O)[C@H](Cc1ccc(-c2ccc(-c3ccccc3)cc2)cc1)NC(=O)CCCCCCC(=O)NO |  | 0.8 |  | 0.96 |  | 0.69 | 0.78 | 0.13 |  | 1.39 | 0.17 | 
COC(=O)[C@H](Cc1ccc(-c2ccsc2)cc1)NC(=O)CCCCCCC(=O)NO |  | 1.5 |  | 3.34 |  | 4.02 | 0.5 | 0.59 |  | 0.83 | 1.18 | 
COC(=O)[C@H](Cc1ccc(-c2cccs2)cc1)NC(=O)CCCCCCC(=O)NO | 0.4 | 4 | 8 | 5.07 | 1.8 | 9.99 | 0.58 | 0.57 | 3 | 0.51 | 0.98 | 6
COC(=O)[C@H](Cc1ccc(-c2ccco2)cc1)NC(=O)CCCCCCC(=O)NO |  | 1.5 |  | 2.61 |  | 4.49 | 6.76 | 7.53 |  | 0.58 | 1.11 | 
COC(=O)[C@H](Cc1ccc(Br)cc1)NC(=O)CCCCCCCC(=O)NO |  | 0.9 |  | 28.4 |  | 4.67 | 0.68 | 2.11 |  | 6.09 | 3.1 | 
COC(=O)[C@H](Cc1ccc(-c2ccccc2)cc1)NC(=O)CCCCCCC(=O)NO |  | 5 |  | 1.22 |  | 1.05 | 0.58 | 0.44 |  | 1.16 | 0.76 | 

— ChEMBL document CHEMBL1144006, “Phenylalanine-containing hydroxamic acids as selective inhibitors of class IIb histone deacetylases (HDACs)” (Bioorg Med Chem, 2008)
